Drawing on ChEMBL document CHEMBL1156610, “Synthesis, biological evaluation, and molecular modeling studies of methylene imidazole substituted biaryls as inhibitors of human 17alpha-hydroxylase-17,20-lyase (CYP17)--part II: Core rigidification and influence of substituents at the methylene bridge” (Bioorg Med Chem, 2008), this text covers IC50 and inhibition for 36 compounds.

The target in series [1] is T1, Steroid 17-alpha-hydroxylase/17,20 lyase (Homo sapiens, UniProt P05093).
T1 sequence (P05093 whole entry): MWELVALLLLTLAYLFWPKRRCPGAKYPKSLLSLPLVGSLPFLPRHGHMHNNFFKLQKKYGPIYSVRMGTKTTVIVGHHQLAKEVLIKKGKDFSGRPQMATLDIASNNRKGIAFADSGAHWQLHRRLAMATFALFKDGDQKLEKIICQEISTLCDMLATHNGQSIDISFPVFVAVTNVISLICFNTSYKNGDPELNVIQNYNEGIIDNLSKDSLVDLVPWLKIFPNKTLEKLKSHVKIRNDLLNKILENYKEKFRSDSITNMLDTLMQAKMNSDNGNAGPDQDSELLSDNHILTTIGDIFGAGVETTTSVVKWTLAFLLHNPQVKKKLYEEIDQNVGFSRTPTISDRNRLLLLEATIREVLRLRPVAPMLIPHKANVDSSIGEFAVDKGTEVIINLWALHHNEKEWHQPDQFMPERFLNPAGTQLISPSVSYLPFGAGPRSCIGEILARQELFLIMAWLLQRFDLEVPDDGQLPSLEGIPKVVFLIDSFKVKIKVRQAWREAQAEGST
Nature of the series: Inhibition of human CYP17 expressed in Escherichia coli coexpressed with cytochrome P450 reductase. The method in brief: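 Enzyme source: 50,000g sediment from homogenized E. coli coexpressing human CYP17 and cytochrome P450 reductase. Substrate progesterone (25 µM as printed), NADPH cofactor.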

For a further series, the target named is CYP3A4 (Homo sapiens, UniProt P08684). Kind of series: Inhibition of hepatic CYP3A4 expressed in insect microsomes at 1 uM. It is filed as ADME, Microsome. The method in brief:
(§1)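 Recombinant human enzymes from baculovirus-infected insect cell microsomes, run per supplier protocol. Test concentration 1 µM; values are means of at least three independent tests, standard deviations under 5%.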

The next series addresses T2, CYP1A2 (Homo sapiens, UniProt P05177).
T2 sequence (P05177 whole entry): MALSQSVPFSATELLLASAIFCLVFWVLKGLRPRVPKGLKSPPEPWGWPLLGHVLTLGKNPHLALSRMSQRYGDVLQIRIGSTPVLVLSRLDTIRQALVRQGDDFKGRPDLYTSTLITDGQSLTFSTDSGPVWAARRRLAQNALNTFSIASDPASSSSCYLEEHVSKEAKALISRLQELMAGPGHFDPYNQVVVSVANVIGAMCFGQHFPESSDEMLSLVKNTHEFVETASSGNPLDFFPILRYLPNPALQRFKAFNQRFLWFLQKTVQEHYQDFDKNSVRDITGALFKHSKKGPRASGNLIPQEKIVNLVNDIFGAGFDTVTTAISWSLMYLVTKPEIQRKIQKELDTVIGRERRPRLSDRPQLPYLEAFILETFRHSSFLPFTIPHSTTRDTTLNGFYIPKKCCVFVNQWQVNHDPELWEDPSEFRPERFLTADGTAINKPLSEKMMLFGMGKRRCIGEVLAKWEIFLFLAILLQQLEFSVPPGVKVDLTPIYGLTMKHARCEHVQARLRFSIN
Kind of series: Inhibition of hepatic CYP1A2 expressed in insect microsomes at 1 uM. It is filed as ADME, Microsome. The method in brief:
as §1

A further series deals with T3, CYP2B6 (Homo sapiens, UniProt P20813).
T3 sequence (P20813 whole entry): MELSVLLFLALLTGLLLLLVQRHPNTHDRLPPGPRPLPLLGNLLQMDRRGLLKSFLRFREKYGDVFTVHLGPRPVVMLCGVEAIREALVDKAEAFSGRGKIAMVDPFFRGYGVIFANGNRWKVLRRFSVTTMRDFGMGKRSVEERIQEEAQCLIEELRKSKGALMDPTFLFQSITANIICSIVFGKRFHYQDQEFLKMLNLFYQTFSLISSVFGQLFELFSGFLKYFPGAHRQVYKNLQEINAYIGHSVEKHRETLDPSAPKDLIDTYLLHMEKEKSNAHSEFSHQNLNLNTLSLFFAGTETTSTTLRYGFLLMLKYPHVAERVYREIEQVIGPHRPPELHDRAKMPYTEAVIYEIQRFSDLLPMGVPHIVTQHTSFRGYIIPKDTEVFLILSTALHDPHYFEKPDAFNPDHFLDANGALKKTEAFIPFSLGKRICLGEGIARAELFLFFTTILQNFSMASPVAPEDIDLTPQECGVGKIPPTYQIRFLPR
Nature of the series: Inhibition of hepatic CYP2B6 expressed in insect microsomes at 1 uM. It is filed as ADME, Microsome. The method in brief: as §1

A further series has as its target CYP2D6 (Homo sapiens, UniProt P10635). Kind of series: Inhibition of hepatic CYP2D6 expressed in insect microsomes at 1 uM. Type of series: ADME, Microsome. The method in brief:
as §1

Another series deals with T4, CYP11B1 (Homo sapiens, UniProt P15538).
T4 sequence (P15538 whole entry): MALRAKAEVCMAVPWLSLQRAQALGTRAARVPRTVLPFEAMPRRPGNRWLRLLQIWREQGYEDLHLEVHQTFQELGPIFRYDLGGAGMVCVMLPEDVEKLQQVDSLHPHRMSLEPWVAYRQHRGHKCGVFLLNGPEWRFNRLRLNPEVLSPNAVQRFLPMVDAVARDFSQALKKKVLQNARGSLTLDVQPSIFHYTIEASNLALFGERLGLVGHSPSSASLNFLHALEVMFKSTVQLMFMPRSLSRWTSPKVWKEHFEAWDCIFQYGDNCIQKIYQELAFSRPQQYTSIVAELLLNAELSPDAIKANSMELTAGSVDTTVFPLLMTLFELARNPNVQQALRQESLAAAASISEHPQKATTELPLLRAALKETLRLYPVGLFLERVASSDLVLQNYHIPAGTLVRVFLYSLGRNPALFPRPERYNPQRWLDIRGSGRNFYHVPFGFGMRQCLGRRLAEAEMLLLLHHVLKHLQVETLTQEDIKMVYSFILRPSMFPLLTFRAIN
Kind of series: Inhibition of human CYP11B1 at 0.2 uM using [4-14C]-11-dexycorticosterone as a substrate. Conditions: probe [4-14C]-11-dexycorticosterone. In short, it runs like this:
(§2)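 V79MZh cells expressing human CYP11B1 or CYP11B2, incubated with [4-14C]-11-deoxycorticosterone as substrate; inhibitors tested at 0.2 µM.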

The target in another series is T5, CYP11B2 (Homo sapiens, UniProt P19099).
T5 sequence (P19099 whole entry): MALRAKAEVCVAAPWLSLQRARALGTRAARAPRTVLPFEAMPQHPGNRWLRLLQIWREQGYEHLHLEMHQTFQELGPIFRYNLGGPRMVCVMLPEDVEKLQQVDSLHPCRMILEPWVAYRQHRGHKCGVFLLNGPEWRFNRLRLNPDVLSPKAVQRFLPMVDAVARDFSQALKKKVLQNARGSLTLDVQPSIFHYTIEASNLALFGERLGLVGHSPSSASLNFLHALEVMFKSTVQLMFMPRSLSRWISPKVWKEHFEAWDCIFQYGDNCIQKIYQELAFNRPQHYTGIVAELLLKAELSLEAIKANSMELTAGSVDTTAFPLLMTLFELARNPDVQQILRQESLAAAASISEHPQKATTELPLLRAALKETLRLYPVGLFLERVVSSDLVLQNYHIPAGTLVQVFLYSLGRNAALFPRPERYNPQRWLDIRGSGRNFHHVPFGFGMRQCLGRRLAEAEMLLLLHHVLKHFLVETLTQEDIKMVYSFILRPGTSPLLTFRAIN
Nature of the series: Inhibition of human CYP11B2 at 0.2 uM using [4-14C]-11-dexycorticosterone as a substrate. Conditions: probe [4-14C]-11-dexycorticosterone. In short, it runs like this: as §2

Where only a bound is given, the exact number is not on record here.

Sequence of CYP3A4 (P08684 whole entry): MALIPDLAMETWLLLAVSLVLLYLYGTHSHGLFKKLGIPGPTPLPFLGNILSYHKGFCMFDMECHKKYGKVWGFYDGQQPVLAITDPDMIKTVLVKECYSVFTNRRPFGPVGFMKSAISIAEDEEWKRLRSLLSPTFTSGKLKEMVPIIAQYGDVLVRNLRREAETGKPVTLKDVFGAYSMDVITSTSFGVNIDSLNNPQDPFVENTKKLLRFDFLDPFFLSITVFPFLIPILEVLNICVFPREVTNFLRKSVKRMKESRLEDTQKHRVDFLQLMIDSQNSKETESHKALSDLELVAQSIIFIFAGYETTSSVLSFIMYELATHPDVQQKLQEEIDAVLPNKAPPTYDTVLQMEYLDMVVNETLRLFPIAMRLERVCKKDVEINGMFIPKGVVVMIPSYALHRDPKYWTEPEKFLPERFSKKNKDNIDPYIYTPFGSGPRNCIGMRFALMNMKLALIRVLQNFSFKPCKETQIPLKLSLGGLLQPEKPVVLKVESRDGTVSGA
Sequence of CYP2D6 (P10635 whole entry): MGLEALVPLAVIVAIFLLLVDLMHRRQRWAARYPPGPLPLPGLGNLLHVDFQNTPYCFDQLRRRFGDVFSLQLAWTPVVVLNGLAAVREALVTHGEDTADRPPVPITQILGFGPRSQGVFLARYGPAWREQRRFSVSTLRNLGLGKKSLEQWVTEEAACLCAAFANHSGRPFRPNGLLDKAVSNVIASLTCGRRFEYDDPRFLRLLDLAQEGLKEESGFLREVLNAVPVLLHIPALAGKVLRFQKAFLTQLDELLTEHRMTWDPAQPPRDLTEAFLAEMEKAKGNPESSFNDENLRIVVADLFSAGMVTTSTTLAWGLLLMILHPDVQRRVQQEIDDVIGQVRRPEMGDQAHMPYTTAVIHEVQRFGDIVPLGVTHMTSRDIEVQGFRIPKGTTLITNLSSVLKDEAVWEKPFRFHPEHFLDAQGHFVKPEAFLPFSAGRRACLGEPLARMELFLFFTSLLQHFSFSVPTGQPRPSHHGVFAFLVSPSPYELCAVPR

The IC50 is the concentration that inhibits the measured activity by half. The low end stands for inhibition by little substance, the high end for a need for much substance. `CCc1ccc(-c2ccc(C(CC)n3ccnc3)cc2)cc1` (stereo not given): the concentration for half-maximal inhibition (IC50) in series [1] worked out at 2000 nM.

Take `CCC(c1ccc(-c2ccccc2)cc1)n1ccnc1` (stereo not given): the midpoint of inhibition in series [1], the IC50, lay at 450 nM.

What is called inhibition is how much of the control response was suppressed. A low value points to a weak effect. Turning to `CC(c1ccc2c(c1)[nH]c1cc(F)ccc12)n1ccnc1` (stereo not given), the half-inhibitory concentration (IC50) in series [1] amounted to 118 nM. Further, on CYP3A4, testing at 1 µM gave an inhibition of 75%. The compound `CCCC(c1ccc(-c2ccccc2)cc1)n1ccnc1` (stereo not given) gave an IC50 in series [1] of 580 nM. For `CC(C)(c1ccc(-c2ccc(F)cc2)cc1)n1ccnc1`, in series [1], it took 3800 nM to reach half-maximal inhibition (IC50).

`CC(c1ccc2c(c1)[nH]c1ccccc12)n1ccnc1` (stereo not given): the figures for the inhibition at 1 µM at CYP1A2 and on CYP3A4 were 99% and 88%, respectively. In addition, half-maximal inhibition in series [1] (IC50) was put at 282 nM. As for `CCC(c1ccc(-c2ccc(SC)cc2)cc1)n1ccnc1` (stereo not given), in series [1], the IC50 was found to be 3100 nM.

Turning to `C=CC(c1ccc(-c2ccccc2)cc1)n1ccnc1` (stereo not given), in series [1], half-maximal inhibition (IC50) required 1400 nM. The same measure, in the same setting: next, `CCC(c1ccc(-c2ccc(NC(C)=O)cc2)cc1)n1ccnc1` (stereo not given): more than 5000 nM. `CCC(c1ccc(-c2ccc(O)cc2)cc1)n1ccnc1` (stereo not given) returned an IC50 in series [1] of 375 nM. Same read-out and setting: next, `CCCCC(c1ccc(-c2ccccc2)cc1)n1ccnc1` (stereo not given): 300 nM. With `c1ccc2c(c1)Cc1cc(Cn3ccnc3)ccc1-2`, half-maximal inhibition in series [1] (IC50) was put at 388 nM.

`C=CC(c1ccc(-c2ccc(F)cc2)cc1)n1ccnc1` (stereo not given) had a 50% inhibitory concentration (IC50) in series [1] of more than 5000 nM. With `CCC(CC)(c1ccc(-c2ccc(F)cc2)cc1)n1ccnc1`, the inhibition at 1 µM against CYP1A2 was 51%; against CYP3A4 it was 95%. For the same compound, the midpoint of inhibition in series [1], the IC50, lay at 1300 nM. On to `CC(C)CC(c1ccc(-c2ccccc2)cc1)n1ccnc1` (stereo not given), for which the IC50 in series [1] is 2100 nM.

With `CCC(c1ccc(-c2ccc(C)cc2)cc1)n1ccnc1` (stereo not given), in series [1], the IC50 was more than 5000 nM. Same read-out and setting: then `FC(F)(F)c1ccc(-c2ccc(Cn3ccnc3)cc2)cc1`, with more than 5000 nM. Compound `c1ccc(-c2ccc(C(c3ccccc3)n3ccnc3)cc2)cc1` (stereo not given) [BIFONAZOLE] showed a concentration for half-maximal inhibition (IC50) in series [1] of 790 nM. For `CC(c1ccc(-c2ccc(F)cc2)cc1)n1ccnc1` (stereo not given), the IC50 in series [1] amounted to 1100 nM.

The compound `CCC(c1ccc(-c2ccc(N(C)C)cc2)cc1)n1ccnc1` (stereo not given) yielded an IC50 in series [1] of more than 5000 nM.

The compound `CCC(c1ccc(-c2ccc(OC(F)(F)F)cc2)cc1)n1ccnc1` (stereo not given) had an IC50 in series [1] of more than 5000 nM.

`c1ccc(CC(c2ccc(-c3ccccc3)cc2)n2ccnc2)cc1` (stereo not given) showed an IC50 in series [1] of 780 nM. `CCC(c1ccc(-c2ccc(N3CCOCC3)cc2)cc1)n1ccnc1` (stereo not given) came in with an IC50 in series [1] of 2200 nM. In series [1], `CC(C)(C)C(c1ccc(-c2ccccc2)cc1)n1ccnc1` (stereo not given) gave an IC50 of 460 nM. Regarding `Fc1ccc(-c2ccc(C(CCCl)n3ccnc3)cc2)cc1` (stereo not given), the inhibition at 1 µM is 96% on CYP1A2, 34% against CYP2B6, 32% on CYP2D6 and 86% at CYP3A4. The IC50 in series [1] is 756 nM. For `CC(c1ccc2c(c1)Cc1cc(O)ccc1-2)n1ccnc1` (stereo not given), the inhibition at 0.2 µM at CYP11B1 is 96%; on CYP11B2 it was 98%. Besides, the inhibition at 1 µM against CYP1A2 was 93%; against CYP3A4 it was 89%. Further, the IC50 in series [1] was determined as 99 nM. `CCC(c1ccc(-c2ccc(C#N)cc2)cc1)n1ccnc1` (stereo not given) showed an IC50 in series [1] of more than 5000 nM. In the case of `CCC(c1ccc(-c2ccc(NC(=O)OC(C)(C)C)cc2)cc1)n1ccnc1` (stereo not given), 1700 nM corresponded to half-maximal inhibition in series [1] (IC50). Moreover, at CYP3A4, the inhibition at 1 µM was 52%. In series [1], `c1ccc(-c2ccc(C(C3CCCCC3)n3ccnc3)cc2)cc1` (stereo not given) had a half-inhibitory concentration (IC50) of 1050 nM. At CYP3A4, `C[C@]12CC[C@H](O)CC1=CC[C@@H]1[C@@H]2CC[C@]2(C)C(c3cccnc3)=CC[C@@H]12` [ABIRATERONE] yielded an inhibition at 1 µM of 27%. `CC(C)C(c1ccc(-c2ccccc2)cc1)n1ccnc1` (stereo not given) came in with an IC50 in series [1] of 310 nM. In series [1], `OCCC(c1ccc(-c2ccc(F)cc2)cc1)n1ccnc1` (stereo not given) gave an IC50 of more than 5000 nM.

`CCC(c1ccc(-c2ccc(N(CC)CC)cc2)cc1)n1ccnc1` (stereo not given): the half-inhibitory concentration (IC50) in series [1] was more than 5000 nM. As to `CC(c1ccc(-c2ccccc2)cc1)n1ccnc1` (stereo not given), the IC50 in series [1] amounted to 910 nM. Turning to `c1ccc(-c2ccc(C(c3ccc(-c4ccccc4)cc3)n3ccnc3)cc2)cc1`, in series [1], the IC50 amounted to 2300 nM. Regarding `CC(c1ccc2c(c1)Cc1cc(F)ccc1-2)n1ccnc1` (stereo not given), in series [1], half-maximal inhibition (IC50) required 168 nM.
